Data from ChEMBL document CHEMBL1221337, “The unsaturated acyclic nucleoside analogues bearing a sterically constrained (Z)-4'-benzamido-2'-butenyl moiety: Synthesis, X-ray crystal structure study, cytostatic and antiviral activity evaluations” (Bioorg Med Chem, 2010).
Active and inactive are the calls of the source. No cut-off for these calls is given here.

Assays:
[1] = test system: Vesicular stomatitis virus; experiment: Antiviral activity against Vesicular stomatitis virus infected in HEL cells assessed as inhibition of virus-induced cytopathicity; type: functional, organism-based
[2] = test system: Vaccinia virus; experiment: Antiviral activity against Vaccinia virus infected in HEL cells assessed as inhibition of virus-induced cytopathicity; type: functional, organism-based; details: Orthopoxvirus vaccinia
[3] = test system: Vesicular stomatitis virus; experiment: Antiviral activity against Vesicular stomatitis virus infected in human HeLa cells assessed as inhibition of virus-induced cytopathicity; type: functional, organism-based
Summary of the method: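 Confluent HeLa cultures were infected with 100 CCID50 of virus. Unadsorbed virus was removed after 1 h, and compound was added at serial concentrations (200, 40, 8…). Viral cytopathic effect was read when untreated virus-infected control wells reached full cytopathicity.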

[4] = test system: Human alphaherpesvirus 2; experiment: Antiviral activity against HSV2 G infected in HEL cells assessed as inhibition of virus-induced cytopathicity; type: functional, organism-based; details: strain G
Summary of the method: (§1)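 Confluent cell monolayers in 96-well plates were inoculated with 100 CCID50 of virus. After 1 h adsorption, residual virus was removed. Cultures were then incubated with test compound at varying concentrations (200, 40, 8... µM). Viral cytopathicity was scored once it reached completion in untreated infected controls. Host cells: HEL for HSV-1 KOS and HSV-2 G; Vero for the Vero lines; HeLa for the HeLa lines.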

[5] = test system: Human respirovirus 3; experiment: Antiviral activity against Parainfluenza 3 infected in Vero cells assessed as inhibition of virus-induced cytopathicity; type: functional, organism-based; summary of the method: as §1
[6] = test system: SK-BR-3; experiment: Cytotoxicity against human SK-BR-3 cells after 72 hrs by MTT assay; type: functional, cell-based; details: SK-BR-3, 72 h
Summary of the method: (§2)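 Adherent cells were plated at 3000–6000 cells/well on day 0, according to doubling time. Compound was added as five 10-fold dilutions (1 × 10⁻⁸–1 × 10⁻⁴ M), with DMSO ≤0.1%, and incubated 72 h. Read-out was MTT absorbance converted to percentage growth versus untreated wells on the same plate. IC50 was obtained by linear regression between bracketing concentrations; the highest concentration was reported as ">" if not reached. Quadruplicates, three experiments.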

[7] = test system: HeLa; experiment: Cytotoxicity against human HeLa cells after 72 hrs by MTT assay; type: functional, cell-based; summary of the method: as §2
[8] = test system: MCF7; experiment: Cytotoxicity against human MCF7 cells after 72 hrs by MTT assay; type: functional, cell-based; details: MCF7, 72 h; summary of the method: as §2
[9] = test system: HEp-2; experiment: Cytotoxicity against human Hep2 cells after 72 hrs by MTT assay; type: functional, cell-based; details: HEp-2, 72 h; summary of the method: as §2
[10] = test system: SW-620; experiment: Cytotoxicity against human SW620 cells after 72 hrs by MTT assay; type: functional, cell-based; details: SW-620, 72 h; summary of the method: as §2
[11] = test system: MIA PaCa-2; experiment: Cytotoxicity against human MIAPaCa2 cells after 72 hrs by MTT assay; type: functional, cell-based; details: MIA PaCa-2, 72 h; summary of the method: as §2
[12] = Cytotoxicity against human WI38 cells after 72 hrs by MTT assay; type: cell-based; details: WI-38, 72 h; summary of the method: as §2
[13] = test system: Human alphaherpesvirus 1; experiment: Antiviral activity against HSV1 KOS infected in HEL cells assessed as inhibition of virus-induced cytopathicity; type: functional, organism-based; summary of the method: as §1
[14] = test system: Mammalian orthoreovirus 1; experiment: Antiviral activity against Reovirus 1 infected in Vero cells assessed as inhibition of virus-induced cytopathicity; type: functional, organism-based; summary of the method: as §1
[15] = test system: Sindbis virus; experiment: Antiviral activity against Sindbis virus infected in Vero cells assessed as inhibition of virus-induced cytopathicity; type: functional, organism-based; summary of the method: as §1
[16] = test system: Coxsackievirus B4; experiment: Antiviral activity against Coxsackievirus B4 infected in Vero cells assessed as inhibition of virus-induced cytopathicity; type: functional, organism-based; summary of the method: as §1
[17] = test system: Punta Toro virus; experiment: Antiviral activity against Punta Toro virus infected in Vero cells assessed as inhibition of virus-induced cytopathicity; type: functional, organism-based; summary of the method: as §1
[18] = test system: Coxsackievirus B4; experiment: Antiviral activity against Coxsackievirus B4 infected in human HeLa cells assessed as inhibition of virus-induced cytopathicity; type: functional, organism-based; summary of the method: as §1
[19] = test system: Respiratory syncytial virus; experiment: Antiviral activity against Respiratory syncytial virus infected in human HeLa cells assessed as inhibition of virus-induced cytopathicity; type: functional, organism-based; summary of the method: as §1
[20] = test system: Influenza A virus; experiment: Antiviral activity against influenza A virus H1N1; H3N2 infected in MDCK cells assessed as inhibition of virus-induced cytopathicity; type: functional, organism-based
Summary of the method: (§3)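 MDCK cells, nearly confluent in microtiter plates, were infected with 100 CCID50 per well. After 1 h adsorption, the inoculum was washed off. Cells were incubated with graded compound concentrations (200, 40, 8…). Cytopathicity was recorded at completion in untreated infected controls.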

[21] = test system: Influenza B virus; experiment: Antiviral activity against influenza B virus infected in MDCK cells assessed as inhibition of virus-induced cytopathicity; type: functional, organism-based; summary of the method: as §3
[22] = test system: HEL; experiment: Cytotoxicity against HEL cells assessed as cell viability after 3 days by coulter counting; type: cell-based; details: human, 72 h
Summary of the method: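 HEL cells were seeded at 5 × 10³ cells/well and allowed to proliferate 24 h. Medium with test compound at different concentrations was then added, and cells were incubated 3 days at 37 °C. Cell number was counted by Coulter counter. CC50 (50% reduction in cell number versus untreated controls) was read from plots of cell number (% of control) against concentration.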

[23] = test system: Vero; experiment: Cytotoxicity against african green monkey Vero cells assessed as cell viability after 3 days by coulter counting; type: cell-based; details: chlorocebus sabaeus, 72 h
[24] = test system: HeLa; experiment: Cytotoxicity against human HeLa cells assessed as cell viability after 3 days by coulter counting; type: cell-based; details: 72 h
[25] = test system: MDCK; experiment: Cytotoxicity against MDCK cells assessed as cell viability after 3 days by coulter counting; type: cell-based, Canis lupus familiaris; details: dog, 72 h

With Cc1cn(C/C=C\CNC(=O)c2ccccc2)c(=O)[nH]c1=O the inhibition [1] was “inactive”, the inhibition [2] was “inactive” and the inhibition [3] was “inactive”. The inhibition [4] was “inactive”, the inhibition [5] was “inactive” and the IC50 [6] was > 100 µM. For the same molecule, the IC50 [7] was > 100 µM, the IC50 [8] was > 100 µM and the IC50 [9] was > 100 µM. The IC50 [10] was > 100 µM, the IC50 [11] was > 100 µM and the IC50 [12] was 4.3 µM. The inhibition [13] was “inactive”, the inhibition [14] was “inactive” and the inhibition [15] was “inactive”. For the same molecule, the inhibition [16] was “inactive”, the inhibition [17] was “inactive” and the inhibition [18] was “inactive”. For the same molecule, the inhibition [19] was “inactive”, the inhibition [20] was “inactive” and the inhibition [21] was “inactive”. For the same molecule, the Activity [22] was “Non-toxic”, the Activity [23] was “Non-toxic” and the Activity [24] was “Non-toxic”. For the same molecule, the Activity [25] was “Non-toxic”.
With Nc1ncnc2c1ncn2C/C=C\CNC(=O)c1ccccc1 the inhibition [1] was “inactive”, the inhibition [2] was “inactive” and the inhibition [3] was “inactive”. The inhibition [4] was “inactive”, the inhibition [5] was “inactive” and the IC50 [6] was > 100 µM. The IC50 [7] was > 100 µM, the IC50 [8] was > 100 µM and the IC50 [9] was > 100 µM. For the same molecule, the IC50 [10] was > 100 µM, the IC50 [11] was > 100 µM and the IC50 [12] was > 100 µM. The inhibition [13] was “inactive”, the inhibition [14] was “inactive” and the inhibition [15] was “inactive”. The inhibition [16] was “inactive”, the inhibition [17] was “inactive” and the inhibition [18] was “inactive”. The inhibition [19] was “inactive”, the inhibition [20] was “inactive” and the inhibition [21] was “inactive”. For the same molecule, the Activity [22] was “Non-toxic”, the Activity [23] was “Non-toxic” and the Activity [24] was “Non-toxic”. For the same molecule, the Activity [25] was “Non-toxic”.
With Nc1nc(=O)n(C/C=C\CNC(=O)c2ccccc2)cc1F the inhibition [1] was “inactive”, the inhibition [2] was “inactive” and the inhibition [3] was “inactive”. For the same molecule, the inhibition [4] was “inactive”, the inhibition [5] was “inactive” and the IC50 [6] was > 100 µM. For the same molecule, the IC50 [7] was 71.9 µM, the IC50 [8] was 34.4 µM and the IC50 [9] was > 100 µM. For the same molecule, the IC50 [10] was > 100 µM, the IC50 [11] was > 100 µM and the IC50 [12] was 50.2 µM. For the same molecule, the inhibition [13] was “inactive”, the inhibition [14] was “inactive” and the inhibition [15] was “inactive”. For the same molecule, the inhibition [16] was “inactive”, the inhibition [17] was “inactive” and the inhibition [18] was “inactive”. The inhibition [19] was “inactive”, the inhibition [20] was “inactive” and the inhibition [21] was “inactive”. For the same molecule, the Activity [22] was “Non-toxic”, the Activity [23] was “Non-toxic” and the Activity [24] was “Non-toxic”. The Activity [25] was “Non-toxic”.
For Cc1cn(C/C=C\CNC(=O)c2ccc(F)cc2)c(=O)[nH]c1=O, the inhibition [1] was “inactive”, the inhibition [2] was “inactive” and the inhibition [3] was “inactive”. For the same molecule, the inhibition [4] was “inactive”, the inhibition [5] was “inactive” and the IC50 [6] was > 100 µM. The IC50 [7] was > 100 µM, the IC50 [8] was 24.1 µM and the IC50 [9] was > 100 µM. For the same molecule, the IC50 [10] was > 100 µM, the IC50 [11] was > 100 µM and the IC50 [12] was 0.1 µM. For the same molecule, the inhibition [13] was “inactive”, the inhibition [14] was “inactive” and the inhibition [15] was “inactive”. For the same molecule, the inhibition [16] was “inactive”, the inhibition [17] was “inactive” and the inhibition [18] was “inactive”. For the same molecule, the inhibition [19] was “inactive”, the inhibition [20] was “inactive” and the inhibition [21] was “inactive”. The Activity [22] was “Non-toxic”, the Activity [23] was “Non-toxic” and the Activity [24] was “Non-toxic”. For the same molecule, the Activity [25] was “Non-toxic”.
